{"data": "Published values gathered from unrelated publications", "organism": "Mycolicibacterium smegmatis", "observed": "microbial growth", "note": "Lines come from different studies, so protocols differ."}
{"SMILES": "CC(C)=CCC/C(C)=C/CNCCCOC1C2CC3CC(C2)CC1C3 (stereo not drawn)", "MIC": "6.2 µg/mL"}
{"SMILES": "CN[C@@H]1[C@@H](O)[C@@H](O[C@@H]2[C@@H](O)[C@H](O[C@H]3O[C@H]([C@@H](C)O)[C@@H](O)[C@H](O)[C@H]3N)[C@@H](N)C[C@H]2N)OC[C@]1(C)O", "technique": "broth dilution", "time": "72 h", "MIC": "8 µg/mL"}
{"SMILES": "CC[C@@H](CO)NCCN[C@@H](CC)CO", "technique": "resazurin", "strain": "ATCC607", "time": "72 h", "MIC": "0.39 µg/mL"}
{"SMILES": "COc1nc2ccc(Br)cc2cc1[C@@H](c1ccccc1)[C@@](O)(CCN(C)C)c1cccc2ccccc12", "MIC": "0.03 µg/mL"}
{"SMILES": "C[C@@H]([C@H](N)C(=O)N[C@H](C(=O)O)[C@H]1O[C@@H](n2ccc(=O)[nH]c2=O)[C@H](O)[C@@H]1O)[C@H](O)c1ccc(O)cn1", "technique": "resazurin", "strain": "ATCC607", "time": "72 h", "MIC": "> 50 µg/mL"}
{"SMILES": "CCC(C)(C)C(=O)Oc1ccccc1C(=O)Nc1ncc([N+](=O)[O-])s1", "technique": "agar dilution", "strain": "MC^2155", "MIC": "> 25 µM"}
{"SMILES": "CC(C)=CCC/C(C)=C/CNCCOC(C)(C)C", "MIC": "50 µg/mL"}
{"SMILES": "CN[C@H](CC(C)C)C(=O)N[C@H]1C(=O)N[C@@H](CC(N)=O)C(=O)N[C@H]2C(=O)N[C@H]3C(=O)N[C@H](C(=O)N[C@H](C(=O)O)c4cc(O)cc(O)c4-c4cc3ccc4O)[C@H](O)c3ccc(c(Cl)c3)Oc3cc2cc(c3O[C@@H]2O[C@H](CO)[C@@H](O)[C@H](O)[C@H]2O[C@H]2C[C@](C)(N)[C@H](O)[C@H](C)O2)Oc2ccc(cc2Cl)[C@H]1O", "technique": "resazurin", "strain": "MC^2155", "time": "24 h", "MIC": "0.78 µg/mL"}
{"SMILES": "CC(C)=CCC/C(C)=C/COCC(=O)NC1C2CC3CC(C2)CC1C3 (stereo not drawn)", "MIC": "25 µg/mL"}
{"SMILES": "NNC(=O)c1ccncc1", "technique": "broth dilution", "strain": "ATCC607", "MIC": "> 200 µg/mL"}
{"SMILES": "CO[C@H]1/C=C/O[C@@]2(C)Oc3c(C)c(O)c4c(O)c(c(/C=N/N5CCN(C)CC5)c(O)c4c3C2=O)NC(=O)/C(C)=C\\C=C\\[C@H](C)[C@H](O)[C@@H](C)[C@@H](O)[C@@H](C)[C@H](OC(C)=O)[C@@H]1C", "technique": "broth dilution", "MIC": "162 µM"}
{"SMILES": "CO[C@H]1/C=C/O[C@@]2(C)Oc3c(C)c(O)c4c(O)c(c(/C=N/N5CCN(C)CC5)c(O)c4c3C2=O)NC(=O)/C(C)=C\\C=C\\[C@H](C)[C@H](O)[C@@H](C)[C@@H](O)[C@@H](C)[C@H](OC(C)=O)[C@@H]1C", "technique": "agar dilution", "MIC": "> 25 µg/mL"}
